Format in all cases: cell-based
One assay deals with MCF-7. In words: Antiproliferative SRB assay, MCF-7. The note with it: Homo sapiens, MCF7, 72 h, read-out: MCF-7 IC50 (μM) ± SD. An outline of the steps:
(§1)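 Cells from ATCC, grown in RPMI-1640 with 10% heat-inactivated FBS and penicillin–streptomycin at 37 °C, 5% CO2. They were trypsinized and seeded 24 h before treatment. Test compound was given at 0.01, 0.1, 1, 10 and 100 μg mL−1 for 72 h beside untreated controls. Cells were fixed in 10% TCA (1 h, 4 °C), stained with 0.4% SRB (10 min, dark), rinsed in 1% acetic acid, dissolved in Tris–HCl, and read at 540 nm.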
(In SRB staining, fixed cells bind dye roughly in proportion to their protein.)

The subject of a further assay is HepG2. Kind of assay: Antiproliferative SRB assay, HepG2. To be noted: Homo sapiens, HepG2, 72 h, read-out: HepG2 IC50 (μM) ± SD. An outline of the steps:
as §1

The next assay concerns HCT116. In words: Antiproliferative SRB assay, HCT116. The note with it: Homo sapiens, HCT-116, 72 h, read-out: HCT116 IC50 (μM) ± SD. An outline of the steps: as §1
Another assay has as its system EA.hy926. In words: SRB assay on normal cells EA.hy926. To be noted: Homo sapiens, EA.hy 926, 72 h, read-out: EA.hy926 IC50 (μM) ± SD. The method in brief: as §1

As usually defined, the IC50 is the point on the concentration scale where inhibition reaches its midpoint.

In the case of `N#CCC(=O)NNc1nc(-c2ccccc2)cs1` [compound 7, 2-cyano-N′-(4-phenylthiazol-2-yl)acetohydrazide], the half-inhibitory concentration (IC50) stood at 10.3 µM in the assay on MCF-7, 9.9 µM with HepG2, 6.5 µM in the assay with HCT116 and 11.6 µM in the assay on EA.hy926.
The corresponding values for `O=C(NNc1nc(-c2ccccc2)cs1)c1cc2ccccc2oc1=O` [6a, 2-Oxo-N′-(4-phenylthiazol-2-yl)-2H-chromene-3-carbohydrazide] are 72.9 µM, 36.5 µM, 82.5 µM and 31.9 µM.
The corresponding values for `COc1cccc2c1C(=O)c1c(O)c3c(c(O)c1C2=O)C[C@@](O)(C(=O)CO)C[C@@H]3O[C@H]1C[C@H](N)[C@H](O)[C@H](C)O1` [Doxorubicin, reference compound] are 2.1 µM, 1.6 µM, 1.9 µM and 1.7 µM.

(Values after publication PMC11167341 (RSC Advances, 2024).)
